According to ChEMBL document CHEMBL3580554, “Design, synthesis, and anticonvulsant activity of new hybrid compounds derived from 2-(2,5-dioxopyrrolidin-1-yl)propanamides and 2-(2,5-dioxopyrrolidin-1-yl)butanamides” (J Med Chem, 2015):
The source made the active and inactive calls. The calls are words filed in the database; no cut-off is given here.

Legend:
Mus musculus [1] = experiment: Anticonvulsant activity in Swiss mouse model of 6 Hz psychomotor seizure mode assessed as protection against seizures at 100 mg/kg, ip dosed 0.25 hrs before 6 Hz electrical stimulation by 6 Hz test; format: functional
Summary of the method: (§1)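 Mice were dosed i.p. at a fixed 300 or 100 mg/kg (6 Hz: 100 mg/kg only). Protection was then scored against MES, sc PTZ or 6 Hz seizures at pretreatment times of 0.25, 0.5, 1 and 2 h. Groups were four mice, scored as number protected / number tested. This also gives the time course and time of peak effect.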

Mus musculus [2] = experiment: Anticonvulsant activity in Swiss mouse assessed as protection against seizures at 100 mg/kg, ip dosed 1 hr before pentylenetetrazole challenge by subcutaneous pentylenetetrazole seizure test; format: functional; summary of the method: as §1
Mus musculus [3] = experiment: Anticonvulsant activity in ip dosed Swiss mouse assessed as protection against seizures measured at 0.25 hrs of time to peak effect by 6 Hz test by 6 Hz psychomotor seizure test; format: functional
Summary of the method: (§2)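 Median effective doses (ED50, mg/kg) were determined i.p. in mice at the time of peak effect in the MES, sc PTZ or 6 Hz tests. Only compounds giving at least 50% protection at 100 mg/kg in that test were taken forward.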

Mus musculus [4] = experiment: Anticonvulsant activity in Swiss mouse model of 6 Hz psychomotor seizure mode assessed as protection against seizures at 100 mg/kg, ip dosed 0.5 hrs before 6 Hz electrical stimulation by 6 Hz test; format: functional; summary of the method: as §1
Mus musculus [5] = experiment: Anticonvulsant activity in Swiss mouse assessed as protection against seizures at 100 mg/kg, ip dosed 0.5 hrs before pentylenetetrazole challenge by subcutaneous pentylenetetrazole seizure test; format: functional; summary of the method: as §1
Mus musculus [6] = experiment: Anticonvulsant activity in Swiss mouse assessed as protection against seizures at 100 mg/kg, ip dosed 2 hrs before pentylenetetrazole challenge by subcutaneous pentylenetetrazole seizure test; format: functional; summary of the method: as §1
Mus musculus [7] = experiment: Anticonvulsant activity in ip dosed Swiss mouse assessed as protection against seizures measured at 0.25 hrs of time to peak effect by subcutaneous pentylenetetrazole seizure test; format: functional; summary of the method: as §2
Mus musculus [8] = experiment: Anticonvulsant activity in ip dosed Swiss mouse assessed as protection against seizures measured at 0.5 hrs of time to peak effect by subcutaneous pentylenetetrazole seizure test; format: functional; summary of the method: as §2
Mus musculus [9] = experiment: Protective index, ratio of neurotoxic TD50 in Swiss mouse by Chimney test to anticonvulsant ED50 in Swiss mouse measured at 0.25 hrs of time to peak effect by subcutaneous pentylenetetrazole seizure test; format: functional
Summary of the method: (§3)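 Protective index was calculated as TD50 (chimney test, mouse, i.p.) divided by ED50 from the matching MES, sc PTZ or 6 Hz test, both taken at the time of peak effect.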

Mus musculus [10] = experiment: Anticonvulsant activity in Swiss mouse assessed as protection against seizures at 300 mg/kg, ip dosed 0.5 hrs before initiation of maximal electroconvulsions by maximal electroshock test; format: functional; summary of the method: as §1
[11] = Toxicity in ip dosed Swiss mouse assessed as induction of motor performance impairment measured within 60 seconds measured at 0.5 hrs of time to peak effect by Chimney test; format: organism-based; settings: in vivo
Summary of the method: (§4)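 Neurotoxicity was measured i.p. in mice by the chimney test for motor impairment. It was given as the median neurotoxic dose (TD50, mg/kg) at the time of peak effect.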

Mus musculus [12] = experiment: Anticonvulsant activity in Swiss mouse assessed as protection against seizures at 300 mg/kg, ip dosed 0.25 hrs before pentylenetetrazole challenge by subcutaneous pentylenetetrazole seizure test; format: functional; summary of the method: as §1
Mus musculus [13] = experiment: Anticonvulsant activity in Swiss mouse assessed as protection against seizures at 100 mg/kg, ip dosed 0.25 hrs before pentylenetetrazole challenge by subcutaneous pentylenetetrazole seizure test; format: functional; summary of the method: as §1
Mus musculus [14] = experiment: Anticonvulsant activity in Swiss mouse model of 6 Hz psychomotor seizure mode assessed as protection against seizures at 100 mg/kg, ip dosed 2 hrs before 6 Hz electrical stimulation by 6 Hz test; format: functional; summary of the method: as §1
Mus musculus [15] = experiment: Anticonvulsant activity in Swiss mouse assessed as protection against seizures at 100 mg/kg, ip dosed 0.25 hrs before initiation of maximal electroconvulsions by maximal electroshock test; format: functional; summary of the method: as §1
Mus musculus [16] = experiment: Anticonvulsant activity in Swiss mouse model of 6 Hz psychomotor seizure mode assessed as protection against seizures at 100 mg/kg, ip dosed 1 hr before 6 Hz electrical stimulation by 6 Hz test; format: functional; summary of the method: as §1
Mus musculus [17] = experiment: Anticonvulsant activity in Swiss mouse assessed as protection against seizures at 300 mg/kg, ip dosed 2 hrs before pentylenetetrazole challenge by subcutaneous pentylenetetrazole seizure test; format: functional; summary of the method: as §1
Mus musculus [18] = organism: Mus musculus; experiment: Protective index, ratio of neurotoxic TD50 in Swiss mouse by Chimney test to anticonvulsant ED50 in Swiss mouse measured at 0.5 hrs of time to peak effect by 6 Hz test by 6 Hz psychomotor seizure test; format: functional; summary of the method: as §3
Rattus norvegicus [19] = organism: Rattus norvegicus; experiment: Inhibition of [3H]BTX binding to sodium channel site 2 in rat cerebral cortex synaptosomes at 10 uM incubated for 60 mins by scintillation counting based radioligand displacement assay; format: subcellular
Summary of the method: (§5)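 Synaptoneurosomal preparations from rat cerebral cortex were used. The read-out was inhibition of specific [3H]BTX binding to the voltage-sensitive sodium channel (site 2), expressed as % inhibition of control specific binding. Compounds were tested at 1, 10, 100 and 500 μM. Inhibition above 50% was taken as significant.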

Mus musculus [20] = experiment: Anticonvulsant activity in Swiss mouse assessed as protection against seizures at 100 mg/kg, ip dosed 0.5 hrs before initiation of maximal electroconvulsions by maximal electroshock test; format: functional; summary of the method: as §1
Rattus norvegicus [21] = organism: Rattus norvegicus; experiment: Inhibition of [3H]BTX binding to sodium channel site 2 in rat cerebral cortex synaptosomes at 100 uM incubated for 60 mins by scintillation counting based radioligand displacement assay; format: subcellular; summary of the method: as §5
Mus musculus [22] = experiment: Anticonvulsant activity in Swiss mouse assessed as protection against seizures at 300 mg/kg, ip dosed 2 hrs before initiation of maximal electroconvulsions by maximal electroshock test; format: functional; summary of the method: as §1
Mus musculus [23] = experiment: Anticonvulsant activity in Swiss mouse assessed as protection against seizures at 300 mg/kg, ip dosed 1 hr before initiation of maximal electroconvulsions by maximal electroshock test; format: functional; summary of the method: as §1
Mus musculus [24] = experiment: Anticonvulsant activity in Swiss mouse assessed as protection against seizures at 100 mg/kg, ip dosed 1 hr before initiation of maximal electroconvulsions by maximal electroshock test; format: functional; summary of the method: as §1
Mus musculus [25] = organism: Mus musculus; experiment: Protective index, ratio of neurotoxic TD50 in Swiss mouse by Chimney test to anticonvulsant ED50 in Swiss mouse measured at 0.25 hrs of time to peak effect by 6 Hz test by 6 Hz psychomotor seizure test; format: functional; summary of the method: as §3
Mus musculus [26] = experiment: Anticonvulsant activity in Swiss mouse assessed as protection against seizures at 100 mg/kg, ip dosed 2 hrs before initiation of maximal electroconvulsions by maximal electroshock test; format: functional; summary of the method: as §1
Mus musculus [27] = experiment: Anticonvulsant activity in Swiss mouse assessed as protection against seizures at 300 mg/kg, ip dosed 0.5 hrs before pentylenetetrazole challenge by subcutaneous pentylenetetrazole seizure test; format: functional; summary of the method: as §1
Mus musculus [28] = organism: Mus musculus; experiment: Protective index, ratio of neurotoxic TD50 in Swiss mouse by Chimney test to anticonvulsant ED50 in Swiss mouse measured at 0.25 hrs of time to peak effect by maximal electroshock test; summary of the method: as §3
Mus musculus [29] = experiment: Anticonvulsant activity in ip dosed Swiss mouse assessed as protection against seizures measured at 0.5 hrs of time to peak effect by 6 Hz test by 6 Hz psychomotor seizure test; format: functional; summary of the method: as §2
Mus musculus [30] = experiment: Anticonvulsant activity in ip dosed Swiss mouse assessed as protection against seizures measured at 0.25 hrs of time to peak effect by maximal electroshock test; format: functional; summary of the method: as §2
Mus musculus [31] = experiment: Anticonvulsant activity in ip dosed Swiss mouse assessed as protection against seizures measured at 0.5 hrs of time to peak effect by maximal electroshock test; format: functional; summary of the method: as §2
[32] = Toxicity in ip dosed Swiss mouse assessed as induction of motor performance impairment measured within 60 seconds measured at 0.25 hrs of time to peak effect by Chimney test; format: organism-based; settings: in vivo; summary of the method: as §4
Mus musculus [33] = experiment: Protective index, ratio of neurotoxic TD50 in Swiss mouse by Chimney test to anticonvulsant ED50 in Swiss mouse measured at 0.5 hrs of time to peak effect by subcutaneous pentylenetetrazole seizure test; format: functional; summary of the method: as §3
Rattus norvegicus [34] = organism: Rattus norvegicus; experiment: Inhibition of [3H]BTX binding to sodium channel site 2 in rat cerebral cortex synaptosomes at 500 uM incubated for 60 mins by scintillation counting based radioligand displacement assay; format: subcellular; summary of the method: as §5
Mus musculus [35] = experiment: Anticonvulsant activity in Swiss mouse assessed as protection against seizures at 300 mg/kg, ip dosed 0.25 hrs before initiation of maximal electroconvulsions by maximal electroshock test; format: functional; summary of the method: as §1
Rattus norvegicus [36] = organism: Rattus norvegicus; experiment: Inhibition of [3H]BTX binding to sodium channel site 2 in rat cerebral cortex synaptosomes at 1 uM incubated for 60 mins by scintillation counting based radioligand displacement assay; format: subcellular; summary of the method: as §5
Mus musculus [37] = organism: Mus musculus; experiment: Protective index, ratio of neurotoxic TD50 in Swiss mouse by Chimney test to anticonvulsant ED50 in Swiss mouse measured at 0.5 hrs of time to peak effect by maximal electroshock test; summary of the method: as §3
Mus musculus [38] = experiment: Anticonvulsant activity in Swiss mouse assessed as protection against seizures at 300 mg/kg, ip dosed 1 hr before pentylenetetrazole challenge by subcutaneous pentylenetetrazole seizure test; format: functional; summary of the method: as §1
Rattus norvegicus [39] = organism: Rattus norvegicus; experiment: Inhibition of [125I]omega-conotoxin GVIA binding to N-type calcium channel in rat cerebral cortex synaptosomes at 100 uM incubated for 30 mins by scintillation counting based radioligand displacement assay; format: subcellular
Rattus norvegicus [40] = organism: Rattus norvegicus; experiment: Inhibition of [125I]omega-conotoxin GVIA binding to N-type calcium channel in rat cerebral cortex synaptosomes at 200 uM incubated for 30 mins by scintillation counting based radioligand displacement assay; format: subcellular

SMILES	Activity (Mus musculus [1]) [%]	Activity (Mus musculus [2]) [%]	ED50 (Mus musculus [3]) [mg/kg]	Activity (Mus musculus [4]) [%]	Activity (Mus musculus [5]) [%]	Activity (Mus musculus [6]) [%]	ED50 (Mus musculus [7]) [mg/kg]	ED50 (Mus musculus [8]) [mg/kg]	Ratio TD50/ED50 (Mus musculus [9])	Activity (Mus musculus [10]) [%]	TD50 at 0.5 h [11] [mg/kg]	Activity (Mus musculus [12]) [%]	Activity (Mus musculus [13]) [%]	Activity (Mus musculus [14]) [%]	Activity (Mus musculus [15]) [%]	Activity (Mus musculus [16]) [%]	Activity (Mus musculus [17]) [%]	Ratio TD50/ED50 (Mus musculus [18])	ED50 (Mus musculus [30]) [mg/kg]	TD50 at 0.25 h [32] [mg/kg]	further results
CCC(C(=O)N1CCN(c2cccc(C(F)(F)F)c2)CC1)N1C(=O)CCC1=O (racemic)	100	25	19.9	100	75	25	83.2	78.6	2.39	50	173	100	50	50	75	75	75	4.08	58.9	199	inhibition (Rattus norvegicus [19]): 9.5%; Activity (Mus musculus [20]): 50%; inhibition (Rattus norvegicus [21]): 8.8%; Activity (Mus musculus [22]): 50%; Activity (Mus musculus [23]): 100%; Activity (Mus musculus [24]): 0%; Ratio TD50/ED50 (Mus musculus [25]): 10; Activity (Mus musculus [26]): 0%; Activity (Mus musculus [27]): 75%; Ratio TD50/ED50 (Mus musculus [28]): 3.38; ED50 (Mus musculus [29]): 42.3 mg/kg; ED50 (Mus musculus [31]): 91.7 mg/kg; Ratio TD50/ED50 (Mus musculus [33]): 2.19; inhibition (Rattus norvegicus [34]): 69.5%; Activity (Mus musculus [35]): 75%; inhibition (Rattus norvegicus [36]): 8.4%; Ratio TD50/ED50 (Mus musculus [37]): 1.88; Activity (Mus musculus [38]): 75%
COCC(C(=O)N1CCN(c2cccc(C(F)(F)F)c2)CC1)N1C(=O)CCC1=O (racemic)	100	50	57.6	100	50	50	> 120	> 120	–	50	197	100	50	25	100	75	75	2.64	58.1	203	inhibition (Rattus norvegicus [39]): inactive; inhibition (Rattus norvegicus [40]): 3.2%; inhibition (Rattus norvegicus [19]): 14.6%; Activity (Mus musculus [20]): 75%; inhibition (Rattus norvegicus [21]): 38.7%; Activity (Mus musculus [22]): 100%; Activity (Mus musculus [23]): 100%; Activity (Mus musculus [24]): 50%; Ratio TD50/ED50 (Mus musculus [25]): 3.52; Activity (Mus musculus [26]): 0%; Activity (Mus musculus [27]): 100%; Ratio TD50/ED50 (Mus musculus [28]): 3.49; ED50 (Mus musculus [29]): > 120 mg/kg; ED50 (Mus musculus [31]): 85.1 mg/kg; inhibition (Rattus norvegicus [34]): 77.6%; Activity (Mus musculus [35]): 25%; inhibition (Rattus norvegicus [36]): 5.7%; Ratio TD50/ED50 (Mus musculus [37]): 2.32; Activity (Mus musculus [38]): 75%
CCC1(C)CC(=O)NC1=O (stereo unspecified) [ETHOSUXIMIDE]	–	–	> 200	–	–	–	148	–	4.89	–	–	–	–	–	–	–	–	–	> 500	722	–
